Screening results as filed in PubChem BioAssay.
Runt-CBFb FRET: inhibitors of RUNX1 Runt–CBFb binding, primary screen, biochemical, FRET, Cerulean-Runt, Venus-CBFb, uHTS; hit rate 0.46% among 220,000; Runt-related transcription factor 1 (Homo sapiens) + Core-binding factor subunit beta …; Cerulean-Runt/Venus-CBFb FRET ratio 530/480, 1 h; AID 1496, 2009; inhibition, % at 20 µM;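 active = inhibition over about 50% at 20 µM in the single-dose screen, limit read from the data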;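 note: 0% = DMSO wells and 100% = excess unlabeled CBFb competitor control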
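test system = Cerulean-Runt domain fusion protein, energy donor | probe or stimulus = Venus-CBFb binding partner, 100 nM | incubation = two 1 h room-temperature incubations shielded from light | detection = fluorescence energy transfer, 422 nm excitation, 530/480 nm emission | measure = loss of energy transfer signal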
Runt-SMMHC FRET: inhibitors of RUNX1 Runt–CBFb-SMMHC binding, primary screen, biochemical, FRET, Cerulean-Runt, Venus-CBFb-SMMHC, uHTS. Cerulean-Runt/Venus-CBFb-SMMHC FRET ratio 530/480, 1 h. inhibition, % at 20 µM. hit rate 0.74% among 220,000;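 active = mean inhibition across duplicate retests at 20 µM reaching about 50%, limit read from the data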;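 note: 0% = DMSO wells and 100% = wells with excess untagged CBFb-SMMHC; inhibitors lower the FRET ratio by blocking Runt binding to CBFb-SMMHC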
KLK7 zymogen act: proKLK7 zymogen activators, primary screen, biochemical, fluorescence intensity. activation, % at 7 µM. Kallikrein-7 (Homo sapiens), P49862. AID 652039, 2013. hit rate 0.9% among 370,000. purified proKLK7, EDANS-DABCYL substrate fluorescence; 100% is mature enzyme control, 0% vehicle;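 active = activation above the mean of all tested compounds plus 3 SD, computed per campaign excluding outliers beyond control limits, cut at about 13% in these data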
Target sequence (P49862 whole entry, looked up): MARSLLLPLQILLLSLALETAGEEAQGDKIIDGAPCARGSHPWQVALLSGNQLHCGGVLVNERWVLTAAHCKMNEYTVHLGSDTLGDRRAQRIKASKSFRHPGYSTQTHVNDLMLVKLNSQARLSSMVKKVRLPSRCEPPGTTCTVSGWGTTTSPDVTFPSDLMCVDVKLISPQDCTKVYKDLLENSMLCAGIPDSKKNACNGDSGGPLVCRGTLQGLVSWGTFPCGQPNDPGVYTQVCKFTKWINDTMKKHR
RanGTP-Imp inh: inhibitors of RanGTP-importin-beta interaction, primary screen, biochemical, FRET, CFP-Ran, YFP-importin-beta, homogeneous. AID 2216, 2009. cell-free CFP-Ran/YFP-importin-beta FRET ratio. inhibition, % (no concentration beside the values). Ran GTPase (GTP-bound) - importin-beta complex. hit rate 1.1% among 300,000;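 active = more than half of the replicate wells show a fall in the fluorescence ratio signal beyond about 16%, limit read from the data, passing the limit was not always enough; inconclusive = exactly half of the replicate wells pass the set limit; inactive = fewer than half of replicates pass the limit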;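 note: 0% = DMSO wells and 100% = Ran loaded with GDP instead of GTP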
MEX-5 binding: MEX-5 zinc finger RNA-binding disruptors – biochemical, C. elegans, fluorescence polarization, MLPCN library, primary screen; Zinc finger protein mex-5 (Caenorhabditis elegans), Q9XUB2; MEX-5/FITC-TCR2 RNA binding; hits give low values; hit rate 0.38% among 300,000; activity score (negative = inhibition of binding), % at 10 µM;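 active = inhibition past about -25% in most replicates, and total fluorescence under double the plate's negative control median, limit read from the data; inconclusive = replicates evenly split on the limit, or fluorescence at least double controls; inactive = too little inhibition in most replicates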;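 note: 0% = DMSO and -100% = 5 µM competing unlabeled TCR2 RNA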
Target sequence (Q9XUB2 whole entry, looked up): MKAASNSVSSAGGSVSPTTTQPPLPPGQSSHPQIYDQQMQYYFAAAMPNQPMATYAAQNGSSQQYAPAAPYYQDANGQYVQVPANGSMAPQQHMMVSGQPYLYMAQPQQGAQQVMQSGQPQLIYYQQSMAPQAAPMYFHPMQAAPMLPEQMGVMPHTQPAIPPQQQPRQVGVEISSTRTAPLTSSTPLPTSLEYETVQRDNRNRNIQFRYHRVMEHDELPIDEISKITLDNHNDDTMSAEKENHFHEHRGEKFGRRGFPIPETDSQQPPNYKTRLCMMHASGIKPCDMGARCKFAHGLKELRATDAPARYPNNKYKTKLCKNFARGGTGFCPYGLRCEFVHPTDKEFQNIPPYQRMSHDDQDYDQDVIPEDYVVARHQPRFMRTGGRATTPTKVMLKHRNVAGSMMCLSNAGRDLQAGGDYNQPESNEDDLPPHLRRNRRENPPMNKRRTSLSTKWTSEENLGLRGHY
YIC FRET counter: YIC intramolecular FRET probe signal interference, dose response, counter-screen for RanGTP-importin-beta inhibitor project, biochemical, fluorescence FRET. shares compounds with RanGTP-Imp inh. Purified YIC probe, intramolecular FRET ratio YFP/CFP. IC50, µM. hit rate 40% among 1,000. AID 435026, 2010;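 active = fitted half-maximal inhibitory concentration no more than tenfold above the top dose tested; inconclusive = flat fit with 30 to 70% activity, or poor fit; inactive = half-maximal concentration beyond tenfold above the top dose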
* hit, by the source's call. Shown are actives, neighbours in structure and some others; about 2.1% of the full set was active somewhere.

Cc1c(Cl)c([N+](=O)[O-])nn1CCCC(=O)Nc1sc2c(c1C(N)=O)CCC(C)C2 (centres undefined) was read as Runt-CBFb FRET -0.7, Runt-SMMHC FRET 2.7, KLK7 zymogen act 0.0, RanGTP-Imp inh 24.4*, MEX-5 binding -4.2 and YIC FRET counter >50.
Screening COc1ccc(C(=O)NC2CCCc3c2cnn3-c2cc(F)cc(F)c2)c(OC)c1OC (centres undefined) returned KLK7 zymogen act 0.5, RanGTP-Imp inh 3.1 and MEX-5 binding -1.5.
Screening CCN1C(=S)SC(=O)C1=C1C=C(C)N(Cc2ccco2)C(C)=C1 returned Runt-CBFb FRET 7.3, Runt-SMMHC FRET 46.8, KLK7 zymogen act 0.3, RanGTP-Imp inh 36.6*, MEX-5 binding -1.6 and YIC FRET counter 10.7*.
Screening O=C(O)c1cccc(Nc2c3ccccc3nc3ccccc23)c1 returned KLK7 zymogen act 5.7, RanGTP-Imp inh 20.4*, MEX-5 binding 0.0 and YIC FRET counter >50.
Screening Cc1sc(NC(=O)c2oc3ccccc3c2C)c(C#N)c1C returned Runt-CBFb FRET 3.3, Runt-SMMHC FRET -0.7, RanGTP-Imp inh 25.2*, MEX-5 binding 0.0 and YIC FRET counter >50.
For CCCOC(=O)CSC1=C(C#N)C(c2ccccc2OC)C(C#N)C(=O)N1 (centres undefined) the results were Runt-CBFb FRET 2.9, Runt-SMMHC FRET 0.7, KLK7 zymogen act 0.8, RanGTP-Imp inh 25.7*, MEX-5 binding 2.9 and YIC FRET counter >50.
Screening CC1(C)CC(=O)C=C(Nc2ccccc2F)C1 returned Runt-CBFb FRET 1.3, Runt-SMMHC FRET 0.0, KLK7 zymogen act 0.1, RanGTP-Imp inh 24.9*, MEX-5 binding -2.9 and YIC FRET counter >50.
NNc1nc2sc3c(c2c(=O)n1C1CCCCC1)CCN(Cc1ccccc1)C3 was read as Runt-CBFb FRET 74.4*, Runt-SMMHC FRET 54.4*, KLK7 zymogen act -0.2, RanGTP-Imp inh 28.3*, MEX-5 binding -2.3 and YIC FRET counter 0.918*.
For COc1ccc(-c2c(C)oc3c(CN4CCOCC4)c(O)ccc3c2=O)cc1OC the results were KLK7 zymogen act 12.0, RanGTP-Imp inh 0.1 and MEX-5 binding -1.0.
Cc1oc2cc(O)ccc2c(=O)c1Oc1ccccc1Br was read as Runt-CBFb FRET 0.8, Runt-SMMHC FRET 3.8, KLK7 zymogen act 0.6, RanGTP-Imp inh 0.4 and MEX-5 binding -0.6.
`COc1ccc(-c2cc(=O)c3cc(O)ccc3o2)cc1` gave Runt-CBFb FRET 1.0, Runt-SMMHC FRET -0.8, KLK7 zymogen act 0.2, RanGTP-Imp inh 3.0 and MEX-5 binding 0.0.
`CCOCCCNC(=O)NC(=O)CN1CCN(S(=O)(=O)c2ccc3c(c2)OCCO3)CC1` gave Runt-CBFb FRET 0.7, Runt-SMMHC FRET 1.9, KLK7 zymogen act 0.4, RanGTP-Imp inh 19.1*, MEX-5 binding -1.3 and YIC FRET counter >50.
For CCOC(=O)N1CCN(C(=O)c2cc3c(=O)n4cccc(C)c4nc3s2)CC1 the results were KLK7 zymogen act 1.6, RanGTP-Imp inh -1.4 and MEX-5 binding 0.2.
`Cc1ccc(S(=O)(=O)Nc2cccc(C(=O)NCc3ccccn3)c2)cc1F` gave KLK7 zymogen act -0.3 and MEX-5 binding -1.6.
COc1ccc(-c2csc3ncnc(N4CCN(c5ccc(OC)cc5)CC4)c23)cc1 was read as KLK7 zymogen act -0.2, RanGTP-Imp inh 21.7*, MEX-5 binding 1.1 and YIC FRET counter >50.
Screening O=C(c1cc(-c2ccccc2)nn1-c1ccccc1)N1CCN(S(=O)(=O)c2c(F)cccc2F)CC1 returned KLK7 zymogen act 0.3, RanGTP-Imp inh 4.6 and MEX-5 binding -3.2.
Screening COC(=O)c1ccc(Cn2ccc3ccc(-c4ccc5ccn(C(=O)c6ccccc6C)c5c4)cc32)cc1 returned KLK7 zymogen act -8.5.
`CC(C)NC(=O)c1ccc2c(=O)n(CC3CCCO3)c(=S)[nH]c2c1` (centres undefined) gave Runt-CBFb FRET -1.4, Runt-SMMHC FRET -6.0, KLK7 zymogen act -0.3, RanGTP-Imp inh 1.5 and MEX-5 binding -2.4.
`O=C1NC[C@@H](CCCCN2C[C@H](Cc3ccc(O)cc3)N(CCC3CCCCC3)C(=O)C2=O)N(Cc2ccccc2)C1=O` gave KLK7 zymogen act -0.6.
For COc1ccc(OC)c(S(=O)(=O)n2ccnc2C)c1 the results were Runt-CBFb FRET 0.5, Runt-SMMHC FRET 3.4, KLK7 zymogen act -0.2, RanGTP-Imp inh 27.0*, MEX-5 binding -2.6 and YIC FRET counter >50.
CCCNC(=O)c1c(N)n(-c2ccc3c(c2)OCO3)c2nc3ccccc3nc12 was read as Runt-CBFb FRET 5.1, Runt-SMMHC FRET 5.7, KLK7 zymogen act 0.0, RanGTP-Imp inh 2.5 and MEX-5 binding -1.5.
CCN(CC)S(=O)(=O)c1cc(C(=O)O)c(Cl)cc1Cl was read as Runt-CBFb FRET 3.4, Runt-SMMHC FRET -0.6, KLK7 zymogen act -0.1, RanGTP-Imp inh -1.1 and MEX-5 binding -0.9.
`O=[N+]([O-])c1ccc(Nc2c3ccccc3nc3ccccc23)cc1` gave Runt-CBFb FRET 48.5, Runt-SMMHC FRET 22.7, KLK7 zymogen act 8.6, RanGTP-Imp inh 24.6*, MEX-5 binding -1.1 and YIC FRET counter >50.
For CC(C)C#Cc1ccc2c(c1)O[C@@H](CN(C)S(=O)(=O)c1cn(C)cn1)[C@@H](C)CN([C@H](C)CO)S2(=O)=O the results were KLK7 zymogen act 0.3.
For COc1cc(C2C3CN(C)CC=C3C(C#N)=C(N)C2(C#N)C#N)ccc1OC(C)C (centres undefined) the results were Runt-CBFb FRET 88.3*, Runt-SMMHC FRET 38.7, KLK7 zymogen act 0.8, RanGTP-Imp inh 38.6*, MEX-5 binding -29.6* and YIC FRET counter 3.34*.
For CCOC(=O)N1CCN(C(=O)C[C@H]2C[C@@]3(C(=O)OC)C(=C[C@H](C4CCCC4)O[C@@H]3C)N(Cc3ccc(Cl)cc3Cl)C2=O)CC1 the results were KLK7 zymogen act 0.8.
Screening COc1ccc(CCn2c(=N)c(C(=O)NCC3CCCO3)cc3c(=O)n4cccc(C)c4nc32)cc1 (centres undefined) returned KLK7 zymogen act -0.5, RanGTP-Imp inh 28.9*, MEX-5 binding -10.7 and YIC FRET counter 13.8*.
CC(OC(=O)Cc1c[nH]c2ccccc12)C(=O)Nc1ccccc1[N+](=O)[O-] (centres undefined) was read as KLK7 zymogen act -0.2, RanGTP-Imp inh 2.7 and MEX-5 binding 1.3.
CCN(CC)S(=O)(=O)c1ccc(OC)c(NC(=O)C2CC(=O)N(c3ccc(C)cc3)C2)c1 (centres undefined) was read as Runt-CBFb FRET -2.8, Runt-SMMHC FRET 1.5, KLK7 zymogen act 0.1, RanGTP-Imp inh 29.1*, MEX-5 binding -1.4 and YIC FRET counter >50.
